Myeloid diff MLP – induction of myeloid progenitor differentiation, primary screen, cell-based, flow cytometry, MLPCN library; ER-HoxA9 myeloid progenitors, lysozyme-GFP differentiation; calls only at 10 µM; actives 1% (n = 360,000); AID 624256, 2012;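 active = normalized GFP-positive differentiation at or above the plate's own cutoff, the solvent-only control mean plus 3 SD; inconclusive = no clear call, values can overlap the other calls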;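 note: cells exposed to compound for four days before flow analysis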
GAA850 FXN act – FXN promoter activators, primary screen, cell-based, luciferase luminescence, HEK293 lucGAA850; activation, % at 6 µM; HEK293 lucGAA850 FXN promoter luciferase reporter, 24 h; percent of 10 µM SAHA response; actives 0.56% (n = 360,000); AID 540364, 2011;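 active = activation above the average of all compounds screened plus 3 SD, cutoff fixed separately per campaign, cut at about 7.5% in these data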;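 note: 0% = DMSO wells and 100% = 10 µM SAHA wells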
NR2E3 ag-1 – inhibitors of NR2E3-RetCOR corepressor binding, primary screen, NR2E3 agonist project, biochemical, TR-FRET, GST-NR2E3, biotin-RetCOR | Photoreceptor-specific nuclear receptor (Homo sapiens), Q9Y5X4 | 1536-well | inhibition of corepressor binding, % at 4.78 µM | actives 0.12% (n = 320,000) | AID 2300, 2010;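 active = percent inhibition above the cutoff of mean plus 3 SD of all tested compounds, set per screening campaign, cut at about 20% in these data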;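 note: 0% = DMSO wells and 100% = biotin wells as full block of FRET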
Target sequence (Q9Y5X4 whole entry, looked up): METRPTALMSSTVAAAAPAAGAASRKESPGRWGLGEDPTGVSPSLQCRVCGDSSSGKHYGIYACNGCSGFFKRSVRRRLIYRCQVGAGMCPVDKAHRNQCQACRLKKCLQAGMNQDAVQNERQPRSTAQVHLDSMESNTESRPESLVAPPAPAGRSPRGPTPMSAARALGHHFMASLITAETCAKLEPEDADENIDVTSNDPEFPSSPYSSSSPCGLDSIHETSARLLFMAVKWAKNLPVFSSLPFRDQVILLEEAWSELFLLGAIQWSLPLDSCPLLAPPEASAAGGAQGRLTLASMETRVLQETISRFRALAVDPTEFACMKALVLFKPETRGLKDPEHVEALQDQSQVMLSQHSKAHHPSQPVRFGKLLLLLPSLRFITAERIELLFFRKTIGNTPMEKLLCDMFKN
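Material: NR2E3–RetCOR corepressor complex / Amount: 1.35 nM GST-NR2E3 / Medium: Tris pH 7.5 / Compound: single nominal compound dose of 4.8 µM / Incubation: 5 h at 4 °C / Technique: TR-FRET, Eu(K)-anti-GST donor, streptavidin-D2 acceptor, ex 340, em 617/671 nm / Read-out basis: percent loss of FRET ratio relative to control wells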
T cell modulator – modulators of CD8 T cell-vesicle binding, primary screen, mouse 2C CD8+ T cells, flow cytometry; response (vesicle binding), % at 7 µM; actives 0.068% (n = 330,000); AID 2052, 2009; 2C CD8+ T cell-vesicle binding; active compounds read low;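 active = response, share of CD8 T cells binding vesicles, and their 90th percentile fluorescence all below set limits, cut at about 80% in these data, passing the limit was not always enough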;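 note: values below 100% mean blocked vesicle binding to the CD8+ T cells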
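System: murine 2C transgenic CD8+ T lymphocytes; also added: QL9-loaded Drosophila micro-vesicles; times: binding 1.5 h at 37 °C; measured by: flow cytometry, PE anti-B7-1 (FL2) versus Alexa647 anti-CD8 (FL8), PFA-fixed; control set: Peptide-free naked vesicles (low) and QL9 vesicles with 0.7% DMSO vehicle (high)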
NR2E3 ag-2 – NR2E3 agonists in two-hybrid cells, primary screen, cell-based, luminescence, CHO-S, Gal4-NCOR/VP16-NR2E3 | actives 0.35% (n = 360,000) | inhibition of corepressor binding, % at 3.98 µM | luciferase | Photoreceptor-specific nuclear receptor (Homo sapiens), Q9Y5X4 | AID 602229, 2012;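 active = inhibition above the mean of all tested compounds plus 3 SD, cut at about 70% in these data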;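 note: 0% = DMSO with NR2E3 transfected cells and 100% = cells lacking NR2E3 construct; higher means lower luciferase signal from less NR2E3 corepressor binding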
NR2E3 ag confirm – NR2E3 agonist confirmation in cells, cell-based, luminescence, CHO-S two-hybrid. actives 51% (n = 2,300). shares compounds with NR2E3 ag-2. CHO-S mammalian two-hybrid NR2E3-NCOR, luciferase luminescence. inhibition, % at 3.98 µM;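 active = average inhibition above a cutoff equal to the mean inhibition of all tested compounds plus one SD, cut at about 70% in these data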;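 note: 0% = DMSO in NR2E3 cells and 100% = DMSO in cells lacking NR2E3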
VP16 counter – GAL4-VP16 reporter modulators, confirmation, counter-screen for NR2E3 agonist project, cell-based, luminescence, CHO-S, high throughput; inhibition, % at 3.98 µM; actives 29% (n = 2,300); AID 624379, 2012; shares compounds with NR2E3 ag-2; CHO-S GAL4-VP16 luciferase reporter;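 active = mean inhibition above a cutoff equal to the average over all tested compounds plus one standard deviation, cut at about 70% in these data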;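 note: luciferase from a UAS reporter driven by GAL4-VP16 transactivation; 0% = DMSO with VP16-transfected cells and 100% = DMSO with cells lacking VP16; higher means less reporter light so more repression of VP16 activity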
Active calls of the source: *; i = inactive; ? = inconclusive; . = no result given; + = active, no number. This is a sample that favours compounds with a hit; in the whole collection about 2% have one here.

SMILES	Myeloid diff MLP	GAA850 FXN act	NR2E3 ag-1	T cell modulator	NR2E3 ag-2	NR2E3 ag confirm	VP16 counter
COc1ccc(C=C2NC(=S)NC2=O)cc1	i	0.1	.	.	-25.1	.	.
Cc1ccccc1Oc1cc(NC(=O)CCCn2nc(C)c([N+](=O)[O-])c2C)cc([N+](=O)[O-])c1	i	1.2	-1.0	247.6	60.0	66.4	41.1
O=C(COc1ccccc1-c1ccccc1)NN=C1CCCC1	i	-4.5	-0.4	413.6	50.1	4.1	-7.3
O=C(NCc1ccccc1Cl)C1CCN(C(=O)c2ccco2)CC1	.	.	3.7	392.2	.	.	.
Cn1c(Cc2ccccc2)nnc1SCC(=O)Nc1ccccc1	i	-0.1	1.0	170.4	-8.9	.	.
OCC1OC(n2ccc3c(NO)ncnc32)C(O)C1O (configuration not stated)	?	-15.0	.	.	101.6*	99.4*	92.8*
CCN1C(=O)[C@H]2[C@@H](c3ccc(C(F)(F)F)cc3)N[C@]3(CCCN(Cc4ccc(Cl)cc4)C3=O)[C@H]2C1=O	i	-4.3	.	.	8.5	.	.
CCOc1ccc2[nH]c(C)cc(=O)c2c1	i	-3.3	-1.8	106.3	6.1	.	.
O=C(Nc1cccc(Cl)c1)c1csc([C@@H]2C[C@H](O)[C@@H](CO)O2)n1	i	3.4	.	.	-3.4	.	.
Cc1cc(N/N=C/c2ccc(F)cc2)nc(-n2nc(C)cc2C)n1	i	-3.5	-0.9	562.2	94.4*	2.8	24.9
Cc1nc(NC(=O)c2c(-c3ccccc3Cl)noc2C)sc1C	i	-2.3	-2.3	118.4	79.0*	80.0*	17.9
CCCOc1ccc(CN(CCC#N)C(=S)NC(=O)c2ccccc2)cc1	i	3.5	-0.1	275.0	54.0	-3.1	14.3
C=CCNC(=O)C1CCC(CNc2nc(=S)[nH]c3ccccc23)CC1 (configuration not stated)	i	-0.7	-1.3	360.1	7.4	.	.
Cc1nn(C(C)(C)C)c(NC(=O)c2ccccc2)c1C#N	i	3.1	-2.5	470.8	1.5	.	.
COc1ccccc1C(=O)Nc1nc(-c2ccc(S(=O)(=O)N3CCOCC3)cc2)cs1	i	-14.5	-2.0	198.3	91.9*	89.3*	62.6
CN[C@H]1C[C@H]2c3[nH]c4ccc(-c5cccc(C)c5)cc4c3CCN2C[C@H]1[C@H](C)O	i	-1.5	.	.	2.1	.	.
COc1ccccc1[C@H]1C(c2ccccc2)=NN(c2ccccc2)[C@@H]1CO	i	1.4	.	.	-31.0	.	.
CC(NC(=O)Nc1nnc(C(F)(F)F)s1)(C(F)(F)F)C(F)(F)F	i	-11.5	-2.9	623.5	105.8*	100.2*	94.0*
c1ccc(CNc2nc(NCCc3ccncc3)c3sccc3n2)cc1	i	0.2	.	.	81.2*	51.7	55.1
Nc1ccc2nc(N)sc2c1	i	1.1	.	.	-41.7	.	.
Cc1ccc(Cl)cc1N1CCN(C(=O)CN(C2CCCCC2)S(C)(=O)=O)CC1	i	-0.7	3.1	416.8	52.7	61.2	61.2
CNC1=C(N(C(C)=O)c2ccc(Br)cc2)C(=O)c2ccccc2C1=O	?	-8.9	2.7	737.0	-8.8	.	.
COc1cccc(NC(=O)COc2ncnc3sc(C)c(C)c23)c1	i	2.8	-1.9	482.4	1.8	.	.
Cc1ccc(-n2sc3cc(F)ccc3c2=O)c(C)c1	i	-2.6	.	.	53.8	-1.8	-2.4
